From ChEMBL document CHEMBL5335826, “Biochemical and Structural Studies of the Carminomycin 4-O-Methyltransferase DnrK” (J Nat Prod, 2024)

Columns and labels:
[1] = substrate: Cc1cc(=O)oc2cc(O)ccc12; experiment: Binding affinity to Streptomyces peucetius 4-O-methyltransferase DnrK assessed as catalytic constant
How it was run: (§1)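 N-His6-DnrK (10 μM), expressed in E. coli, was run in 50 mM Tris pH 8.0 at 37 °C with saturating AdoMet (1.6 mM). Acceptor was varied: carminomycin from 15 μM to […] as printed, or 4-methylumbelliferone from 150 μM to 10 mM. Methylated product was quantified by reversed-phase HPLC peak integration. Runs were in triplicate, and parameters came from Michaelis–Menten reciprocal plots.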

[2] = substrate: Cc1cc(=O)oc2cc(O)ccc12; experiment: Binding affinity to Streptomyces peucetius 4-O-methyltransferase DnrK assessed as maximal activity; how it was run: as §1

B1: Carminomycin 4-O-methyltransferase DnrK (Streptomyces peucetius), Q06528 (protein)
chain: MTAEPTVAARPQQIDALRTLIRLGSLHTPMVVRTAATLRLVDHILAGARTVKALAARTDTRPEALLRLIRHLVAIGLLEEDAPGEFVPTEVGELLADDHPAAQRAWHDLTQAVARADISFTRLPDAIRTGRPTYESIYGKPFYEDLAGRPDLRASFDSLLACDQDVAFDAPAAAYDWTNVRHVLDVGGGKGGFAAAIARRAPHVSATVLEMAGTVDTARSYLKDEGLSDRVDVVEGDFFEPLPRKADAIILSFVLLNWPDHDAVRILTRCAEALEPGGRILIHERDDLHENSFNEQFTELDLRMLVFLGGALRTREKWDGLAASAGLVVEEVRQLPSPTIPYDLSLLVLAPAATGA
- kcat [1]: 0.0006 s⁻¹
- Km [2]: 1160 µM
